Screening data: PubChem BioAssay, several laboratories
Dynein transport: dynein cargo transport inhibition. 3617.4 mouse cells, GR-EGFP nuclear translocation imaging; test concentration mostly 20 µM; stimulated with dexamethasone, 1 µM; active compounds read low. z-score, hits read low. hit rate 0.47% among 220,000. AID 1381;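 active means plate z-score of nuclear minus cytoplasmic receptor signal below a set negative limit, without overly bright fluorescence or cell loss, cut at about -3.5 in these data, passing the limit was not always enough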;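 further: z-score of nuclear minus cytoplasmic ring GR-EGFP intensity difference per well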
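Buffer or medium: tetracycline-free induction medium containing charcoal-stripped FBS / Reagent: dexamethasone agonist, 1.0 µM final, for 30 min / Technique: automated 10x imaging of fixed Hoechst-stained cells / Times: induction 48 h, compound 1 h, agonist 30 min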
CHOP inhibitor: CHOP inhibition in unfolded protein response; CHO-K1 CHOP-promoter luciferase, tunicamycin-induced, 15-18 h; AID 2732; hit rate 3.8% among 220,000; inhibition, % at 10 µM;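 active means compounds that reduced the stress-induced luciferase reporter signal by more than about 70% of percent inhibition, limit read from the data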
pCIP destab: p/CIP protein destabilization; decrease of EGFP signal, % at 10 µM; AID 1984; F442A p/CIP-EGFP cells, EGFP fluorescence, 16 h; hit rate 0.01% among 290,000;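 active means EGFP signal decrease of at least 30% at 10 µM or well 3 SD below plate mean, unless failing retest; inactive means the rest, including hits failing retest or dose response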
Target sequence (Q05BA5 1-1403): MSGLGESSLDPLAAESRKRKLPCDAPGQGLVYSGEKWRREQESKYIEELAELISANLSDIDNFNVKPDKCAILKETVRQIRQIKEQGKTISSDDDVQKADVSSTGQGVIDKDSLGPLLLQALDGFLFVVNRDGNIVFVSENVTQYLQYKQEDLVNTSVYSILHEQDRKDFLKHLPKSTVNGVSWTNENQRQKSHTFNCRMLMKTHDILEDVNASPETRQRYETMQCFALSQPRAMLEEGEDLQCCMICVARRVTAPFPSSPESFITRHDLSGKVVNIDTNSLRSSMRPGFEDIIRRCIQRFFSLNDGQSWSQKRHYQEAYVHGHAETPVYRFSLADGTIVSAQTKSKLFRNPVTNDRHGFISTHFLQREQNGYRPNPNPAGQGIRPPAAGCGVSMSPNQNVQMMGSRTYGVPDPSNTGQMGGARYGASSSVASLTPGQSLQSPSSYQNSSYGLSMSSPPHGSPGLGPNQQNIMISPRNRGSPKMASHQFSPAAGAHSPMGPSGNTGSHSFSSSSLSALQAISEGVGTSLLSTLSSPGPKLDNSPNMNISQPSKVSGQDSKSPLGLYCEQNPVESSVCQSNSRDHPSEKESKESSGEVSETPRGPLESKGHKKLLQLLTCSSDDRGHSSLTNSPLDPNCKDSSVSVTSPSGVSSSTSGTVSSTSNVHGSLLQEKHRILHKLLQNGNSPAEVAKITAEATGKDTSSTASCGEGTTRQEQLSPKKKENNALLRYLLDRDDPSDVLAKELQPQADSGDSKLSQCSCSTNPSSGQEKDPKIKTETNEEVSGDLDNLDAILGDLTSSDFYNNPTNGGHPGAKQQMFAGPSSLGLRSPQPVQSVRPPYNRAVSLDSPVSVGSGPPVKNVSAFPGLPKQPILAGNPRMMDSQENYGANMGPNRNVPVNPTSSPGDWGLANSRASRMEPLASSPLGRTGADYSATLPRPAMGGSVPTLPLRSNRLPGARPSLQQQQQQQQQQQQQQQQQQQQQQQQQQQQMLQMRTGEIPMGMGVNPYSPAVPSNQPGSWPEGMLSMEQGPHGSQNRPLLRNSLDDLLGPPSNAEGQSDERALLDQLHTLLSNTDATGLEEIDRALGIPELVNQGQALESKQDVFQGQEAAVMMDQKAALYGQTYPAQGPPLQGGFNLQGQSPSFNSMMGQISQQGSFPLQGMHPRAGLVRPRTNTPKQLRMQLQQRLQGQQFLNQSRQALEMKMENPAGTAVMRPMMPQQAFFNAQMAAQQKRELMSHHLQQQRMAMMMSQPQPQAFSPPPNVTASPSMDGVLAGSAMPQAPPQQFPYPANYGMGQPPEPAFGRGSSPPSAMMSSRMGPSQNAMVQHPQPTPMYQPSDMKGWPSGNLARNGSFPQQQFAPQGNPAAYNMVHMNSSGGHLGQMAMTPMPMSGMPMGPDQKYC
UPR CHOP act: activators of apoptotic arm of unfolded protein response (CHOP); CHO-CHOP luciferase reporter, UPR activation, luminescence; percent of tunicamycin response over DMSO baseline; activation, % at 10 µM; hit rate 0.34% among 330,000; AID 449763;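 active means at 10 µM dose, activation of 40% or more, normalized to positive control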
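measured by = luciferase luminescence | assay system = CHO-CHOP cells, stable luciferase reporter of PERK-eIF2a-CHOP signalling | amount = 500 reporter cells seeded per well | timing = 6 h compound exposure at 37 °C after overnight seeding | controls = positive tunicamycin 10 µg/mL, negative DMSO alone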
B2AR ag: activates human beta-2 adrenergic receptor causing internalization. P07550. Am2.2-beta2AR cells, FAP receptor internalization, flow cytometry. response, % (no concentration beside the values). hit rate 0.43% among 340,000;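 active means response above a set limit, near 3 SD of response in nonfluorescent compounds, cut at about 42% in these data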
UPR XBP1 act: activators of adaptive arm of unfolded protein response (XBP1). hit rate 0.33% among 330,000. CHO-XBP1 luciferase reporter, IRE1-XBP1 UPR activation, luminescence; percent of tunicamycin response, DMSO as zero. activation, % at 20 µM. AID 463104;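 active means versus positive control, 20 µM dose yields 30% or more activation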
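Material – CHO cell line with stable XBP1 luciferase reporter · Buffer or medium – F12 plus 10% FBS · Compound – single point, 20 µM final compound, 1% DMSO · Schedule – 16-18 h cell attachment at 37 °C, then 6 h compound exposure · Signal – Steady-Glo luminescence read · Benchmarks – high control tunicamycin 10 µg/mL final, low control DMSO vehicle only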
UPR XBP1 confirm: confirmation of adaptive unfolded protein response (XBP1) activators | shares compounds with UPR XBP1 act | CHO-XBP1 IRE1-XBP1 luciferase reporter, luminescence | activation, % at 20 µM | hit rate 63% among 1,000;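 active means reporter signal at least 30% of the positive control's activation in two or more of four replicate wells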
Large screens that a line does not name were inactive (follow-up assays come after a bar, where shown). This excerpt belongs to a sample that is enriched for hits.

Fc1ccc(-c2nc3c(-c4ccccc4)cnn3cc2CCN2CCOCC2)cc1	none
Cc1ccc2nsnc2c1NC(=O)Cc1ccc(Cl)cc1	none
COCCCn1c(=NC(=O)c2ccccc2)c(C#N)cc2c(=O)n3cccc(C)c3nc21	UPR XBP1 act 43 | UPR XBP1 confirm inactive
COc1ccc(OC)c(Nc2nc(NCc3ccco3)nc(N)c2[N+](=O)[O-])c1	UPR XBP1 act 55 | UPR XBP1 confirm 62
CCn1nc(C(=O)NNC(=O)COc2ccccc2C)c2ccccc2c1=O	none
COc1ccc(-c2nnc(SCC(=O)Nc3sc4c(c3C#N)CCCC4)n2-c2ccccc2)cc1	UPR XBP1 act 35 | UPR XBP1 confirm 61
COc1cc2c(cc1OC)C(c1ccccc1OC(C)C)CC(=O)N2 (stereo unspecified)	none (no result: Dynein transport, CHOP inhibitor)
FC(F)(F)c1cc(CCN2CCNC[C@@H]2Cc2ccccc2)cc(C(F)(F)F)c1	UPR XBP1 act 37 (no result: Dynein transport, CHOP inhibitor, pCIP destab) | UPR XBP1 confirm inactive
Cc1ccc(C(=O)Nc2cc(S(=O)(=O)N3CCOCC3)ccc2N2CCCC2)cc1	UPR XBP1 act 35 (no result: Dynein transport, CHOP inhibitor, pCIP destab) | UPR XBP1 confirm 38
COc1cc2[nH]c3c(N4CCN(c5ccc(Cl)cc5)CC4)ncnc3c2cc1OC	UPR XBP1 act 39 | UPR XBP1 confirm 33
Cc1cc(O)c(C(C)C)cc1NC(=O)Nc1ccc([N+](=O)[O-])cc1	none (no result: Dynein transport, CHOP inhibitor, pCIP destab, UPR CHOP act, UPR XBP1 act)
CN(CC(=O)NCc1ccco1)CC(=O)Nc1cc(S(C)(=O)=O)ccc1Cl	none (no result: Dynein transport, CHOP inhibitor, pCIP destab)
BrC(=C\c1ccccc1)/C=N/Nc1ccc2nncn2n1	none
Cc1c(NC(=O)CSc2ccc(Cl)cc2)cccc1-c1nc2cc(Cl)ccc2o1	UPR XBP1 act 42 | UPR XBP1 confirm 59
COc1cc2nc(SCC(=O)NCc3ccco3)n(Cc3ccc(Cl)cc3)c(=O)c2cc1OC	CHOP inhibitor 89, UPR XBP1 act 35 | UPR XBP1 confirm inactive
CC(C)(C)c1ccc(C(=O)N/N=C/c2cccc(Cl)c2)cc1	none
Cc1c(C(=O)NC2CCN(Cc3ccccc3)C2)oc2c(Cl)cccc12 (stereo unspecified)	none (no result: Dynein transport, CHOP inhibitor)
CCN(CC)S(=O)(=O)c1ccc(-c2nnc(SCC(=O)Nc3ccc4c(c3)OCO4)o2)cc1	none
CCN(CC)c1ccc2c(O)cc(=O)oc2c1	none
Nc1nc(Nc2ccccc2)nc(NC2CCCCC2)c1[N+](=O)[O-]	UPR XBP1 act 43 (no result: Dynein transport, CHOP inhibitor) | UPR XBP1 confirm 35
COc1ccc(S(=O)(=O)N2CCC(C(=O)NCCc3ccccc3)CC2)cc1	none (no result: Dynein transport, CHOP inhibitor)
Cc1cc(N2O[C@]34C=C[C@]25C[C@@H](O)CC[C@]5(C)C3CC[C@]2(C)[C@@H]([C@H](C)/C=C/[C@H](C)C(C)C)CC[C@H]24)no1 (stereo partly specified)	UPR XBP1 act 41 (no result: Dynein transport, CHOP inhibitor, pCIP destab) | UPR XBP1 confirm inactive
CCOC(=O)c1sc(NC(=O)CN2C(=O)NC3(CCC(C)CC3)C2=O)c(C(=O)OCC)c1C (stereo unspecified)	UPR XBP1 act 31 (no result: Dynein transport, CHOP inhibitor, pCIP destab) | UPR XBP1 confirm inactive
O=C(COc1cc(F)ccc1[N+](=O)[O-])NCCCc1ccccc1	none
COc1ccc(CCNC(=O)/C(C#N)=C2\N=C(NC(=O)c3ccco3)c3ccccc32)cc1	UPR XBP1 act 33 | UPR XBP1 confirm inactive
CCN(CC)S(=O)(=O)c1ccc(N2CCOCC2)c(NC(=S)NC(=O)c2ccco2)c1	none
COC(=O)c1ccccc1NC(=O)c1cc(-c2cccs2)on1	CHOP inhibitor 75, UPR XBP1 act 32 | UPR XBP1 confirm inactive
CCOC(=O)C1=C(C)n2c(s/c(=C/c3cccc([N+](=O)[O-])c3)c2=O)=NC1c1ccc(O)c(OC)c1 (stereo unspecified)	UPR XBP1 act 45 | UPR XBP1 confirm 86
NC(N)=[N+]1CCc2ccccc2C1	none (no result: Dynein transport, pCIP destab, UPR CHOP act, B2AR ag, UPR XBP1 act)
CC(CC(=O)N(CCC1=CCCCC1)c1c(N)n(Cc2ccccc2)c(=O)[nH]c1=O)c1ccccc1 (stereo unspecified)	UPR XBP1 act 40 (no result: Dynein transport, CHOP inhibitor, pCIP destab) | UPR XBP1 confirm inactive
Cc1ccc(S(=O)(=O)N2CCN(c3ccccc3)CC2)c(C)c1	none (no result: Dynein transport, CHOP inhibitor)
COc1ccc(/C=N/Nc2nc(-c3cccnc3)nc3ccccc23)c(OC)c1	UPR XBP1 act 37 | UPR XBP1 confirm inactive
COCOc1cc(O)c(C(=O)/C=C/c2ccccc2)c(OCOC)c1	UPR XBP1 act 40 (no result: Dynein transport, CHOP inhibitor, pCIP destab) | UPR XBP1 confirm inactive
Cc1c(CCOC(=O)C23CC4(C)CC(C)(CC(C)(C4)C2)C3)sc[n+]1CC(=O)c1ccccc1	UPR XBP1 act 40 | UPR XBP1 confirm 65
CCOC(=O)N1CCC(NC(=O)c2cc(C(=O)NC3CCN(Cc4ccccc4)CC3)ccc2CO)CC1	none
COc1ccc(CNC(=O)COC(=O)c2cccn2C)cc1	none (no result: Dynein transport, CHOP inhibitor, pCIP destab)
CCOc1ccc(CCNC(=O)COC(=O)/C=C/c2ccco2)cc1OCC	none (no result: Dynein transport, CHOP inhibitor)
COc1cc(/C=C/c2ccc3cccc(O)c3n2)ccc1O	UPR XBP1 act 60 (no result: Dynein transport, CHOP inhibitor) | UPR XBP1 confirm 36
Cc1cccc(C)c1NC1=C(Cl)C(=O)OC1OC(C)C (stereo unspecified)	none
O=C(/C=C/c1cc([N+](=O)[O-])ccc1OC(F)F)Nc1cccc([N+](=O)[O-])c1	UPR XBP1 act 102 | UPR XBP1 confirm 28
O=C(CSc1ccc2nnc(-c3ccc(Cl)cc3)n2n1)N1CCc2ccccc21	CHOP inhibitor 79, UPR XBP1 act 30 | UPR XBP1 confirm inactive
CCOc1ccc(NC(=S)NC(=O)/C=C/c2ccc(C)cc2)c([N+](=O)[O-])c1	UPR XBP1 act 213 | UPR XBP1 confirm 144
O=S(=O)(c1ccc(S(=O)(=O)N2CCCC2)cc1)N1CCCCCC1	none
COc1cccc(C(=O)Nc2ccc3c(c2)C(=O)c2ccccc2C3=O)c1	UPR XBP1 act 91 | UPR XBP1 confirm inactive
O=c1[nH]c(CSc2nc3ccccc3[nH]2)nc2c1cnn2-c1ccccc1	none
CC(=O)Nc1ccc(NC(=O)C(Sc2ccccc2)c2ccccc2)cc1 (stereo unspecified)	none
O=C(N/N=C/c1ccc(Cl)cc1)c1sccc1OCc1ccc(F)cc1	B2AR ag 55, UPR XBP1 act 50 (no result: Dynein transport) | UPR XBP1 confirm 55
FC(F)(F)c1nc2ccccc2n2c(-c3ccc(Cl)cc3)nnc12	UPR XBP1 act 47 | UPR XBP1 confirm 54
COC(=O)CCC(=O)Nc1cccc([N+](=O)[O-])c1	none
CC12CCC(C(=O)N(NC(=O)c3cc(Cl)ccc3O)C1=O)C2(C)C (stereo unspecified)	none
